Assay type in all cases: functional
What all share (settings): read-out: DIZ

The subject of test [1] is Candida albicans. Nature of the test: Antimicrobial activity against Candida albicans at 0.5 mg/ml by well plate method. In a few lines:
(§1)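 Fungal well-plate diffusion against Candida albicans, Aspergillus flavus and Chrysosporium keratinophilum. Compounds in DMSO at 1 and 0.5 mg/mL, with fluconazole as the reference drug. Activity scored as the zone of inhibition.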

The subject of test [2] is Candida albicans. Nature of the test: Antimicrobial activity against Candida albicans at 1 mg/ml by well plate method. In a few lines:
as §1

Test [3] has as its system Chrysosporium keratinophilum. Nature of the test: Antimicrobial activity against Chrysosporium keratinophilum at 0.5 mg/ml by well plate method. In a few lines: as §1
Test [4] relates to Aspergillus flavus. Nature of the test: Antimicrobial activity against Aspergillus flavus at 0.5 mg/ml by well plate method. A digest of the protocol:
as §1

Test [5] has as its system Chrysosporium keratinophilum. Nature of the test: Antimicrobial activity against Chrysosporium keratinophilum at 1 mg/ml by well plate method. A digest of the protocol:
as §1

The test system of test [6] is Aspergillus flavus. Nature of the test: Antimicrobial activity against Aspergillus flavus at 1 mg/ml by well plate method. In a few lines: as §1
For test [7], the system named is Pseudomonas aeruginosa. Nature of the test: Antimicrobial activity against Pseudomonas aeruginosa at 0.5 mg/ml by well plate method. A digest of the protocol:
(§2)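 Agar well-plate diffusion against E. coli, B. subtilis and P. aeruginosa. Test compounds dissolved in DMSO at 1 and 0.5 mg/mL and placed in wells. Streptomycin was the reference drug. Read-out is the zone of inhibition.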

Test [8] concerns Pseudomonas aeruginosa. Nature of the test: Antimicrobial activity against Pseudomonas aeruginosa at 1 mg/ml by well plate method. A digest of the protocol: as §2
Test [9] deals with Bacillus subtilis. Nature of the test: Antimicrobial activity against Bacillus subtilis at 0.5 mg/ml by well plate method. In a few lines:
as §2

Test [10] deals with Bacillus subtilis. Nature of the test: Antimicrobial activity against Bacillus subtilis at 1 mg/ml by well plate method. A digest of the protocol:
as §2

In test [11] the test system is Escherichia coli. Nature of the test: Antimicrobial activity against Escherichia coli at 0.5 mg/ml by well plate method. A digest of the protocol: as §2
Test [12] deals with Escherichia coli. Nature of the test: Antimicrobial activity against Escherichia coli at 1 mg/ml by well plate method. In a few lines:
as §2

For `CC(C)(C)C(=O)Nc1nnc(-c2ccc(Nc3ccc(F)cc3)c([N+](=O)[O-])c2)s1`, the zone of inhibition at 500 µg/mL in the test with Candida albicans [1] was 2 mm; in test [3] it was 4 mm; with Aspergillus flavus [4], 2 mm; in the test with Pseudomonas aeruginosa [7], 4 mm; in the test on Bacillus subtilis [9] it was 3 mm; with Escherichia coli [11], 5 mm. Further, the zone of inhibition at 1000 µg/mL in the test on Candida albicans [2] came to 4 mm; in test [5], 5 mm; with Aspergillus flavus [6], 3 mm; with Pseudomonas aeruginosa [8], 6 mm; in the test with Bacillus subtilis [10], 5 mm; in the test with Escherichia coli [12] it was 7 mm.
Turning to `CC(C)(C)C(=O)Nc1nnc(-c2ccc(N3CCOCC3)c([N+](=O)[O-])c2)s1`, the zone of inhibition at 500 µg/mL came out at 3 mm in the test on Candida albicans [1]; 2 mm in test [3]; 2 mm with Aspergillus flavus [4]; 10 mm with Pseudomonas aeruginosa [7]; 9 mm in the test on Bacillus subtilis [9]; 10 mm in the test with Escherichia coli [11]. In addition, the zone of inhibition at 1000 µg/mL in the test on Candida albicans [2] came out at 5 mm; in test [5], 4 mm; in the test with Aspergillus flavus [6], 5 mm; in the test on Pseudomonas aeruginosa [8] it was 13 mm; in the test with Bacillus subtilis [10], 11 mm; with Escherichia coli [12], 12 mm.
Take `CCCCNc1ccc(-c2nn3cc(-c4ccc(OC)cc4)nc3s2)cc1[N+](=O)[O-]`: the zone of inhibition at 500 µg/mL in the test with Candida albicans [1] was 2 mm; in test [3] it was 1 mm; with Pseudomonas aeruginosa [7] it was 5 mm; in the test on Bacillus subtilis [9], 4 mm; with Escherichia coli [11], 3 mm. The zone of inhibition at 1000 µg/mL is 3 mm in the test with Candida albicans [2]; 3 mm in [5]; 2 mm with Aspergillus flavus [6]; 7 mm in the test with Pseudomonas aeruginosa [8]; 6 mm in the test with Bacillus subtilis [10]; 5 mm with Escherichia coli [12].
Take `CC(C)(C)C(=O)Nc1nnc(-c2ccc(NC3CCCCC3)c([N+](=O)[O-])c2)s1`: the zone of inhibition at 500 µg/mL worked out at 7 mm in the test on Candida albicans [1]; 4 mm in test [3]; 5 mm with Aspergillus flavus [4]; 7 mm in the test on Pseudomonas aeruginosa [7]; 6 mm in the test on Bacillus subtilis [9]; 8 mm in the test with Escherichia coli [11]. For the same molecule, the zone of inhibition at 1000 µg/mL stood at 9 mm in the test on Candida albicans [2]; 6 mm in test [5]; 7 mm in the test with Aspergillus flavus [6]; 9 mm in the test on Pseudomonas aeruginosa [8]; 8 mm in the test with Bacillus subtilis [10]; 10 mm with Escherichia coli [12].
`CC(C)(C)C(=O)Nc1nnc(-c2ccc(NC3CCCC3)c([N+](=O)[O-])c2)s1`: the zone of inhibition at 500 µg/mL came to 2 mm with Candida albicans [1]; 2 mm in [3]; 2 mm in the test on Aspergillus flavus [4]; 2 mm in the test on Pseudomonas aeruginosa [7]; 3 mm with Bacillus subtilis [9]; 4 mm with Escherichia coli [11]. Moreover, the zone of inhibition at 1000 µg/mL in the test with Candida albicans [2] was 5 mm; in [5], 4 mm; in the test on Aspergillus flavus [6] it was 4 mm; in the test on Pseudomonas aeruginosa [8], 3 mm; in the test on Bacillus subtilis [10], 4 mm; in the test with Escherichia coli [12], 6 mm.
In the case of `CC(C)(C)C(=O)Nc1nnc(-c2ccc(N3CCC(c4ccc(C(F)(F)F)cc4)CC3)c([N+](=O)[O-])c2)s1`, the zone of inhibition at 500 µg/mL stood at 4 mm with Candida albicans [1]; 5 mm in test [3]; 5 mm in the test on Aspergillus flavus [4]; 6 mm with Pseudomonas aeruginosa [7]; 5 mm in the test with Bacillus subtilis [9]; 5 mm in the test with Escherichia coli [11]. For the same molecule, the zone of inhibition at 1000 µg/mL in the test on Candida albicans [2] was 7 mm; in test [5] it was 7 mm; in the test on Aspergillus flavus [6], 8 mm; with Pseudomonas aeruginosa [8], 7 mm; in the test on Bacillus subtilis [10], 7 mm; with Escherichia coli [12], 8 mm.
For `COc1ccc(-c2cn3nc(-c4ccc(N5CCN(C)CC5)c([N+](=O)[O-])c4)sc3n2)cc1`, the zone of inhibition at 500 µg/mL in the test with Pseudomonas aeruginosa [7] stood at 3 mm; with Bacillus subtilis [9], 3 mm; in the test on Escherichia coli [11] it was 4 mm. The zone of inhibition at 1000 µg/mL with Pseudomonas aeruginosa [8] turned out to be 5 mm; in the test with Bacillus subtilis [10] it was 5 mm; in the test with Escherichia coli [12] it was 6 mm.
For `COc1ccc(-c2cn3nc(-c4ccc(N5CCCC5)c([N+](=O)[O-])c4)sc3n2)cc1`, the zone of inhibition at 500 µg/mL in the test on Candida albicans [1] was 5 mm; in test [3] it was 4 mm; in the test with Aspergillus flavus [4], 5 mm; with Pseudomonas aeruginosa [7], 4 mm; with Bacillus subtilis [9] it was 7 mm; in the test on Escherichia coli [11], 5 mm. For the same molecule, the zone of inhibition at 1000 µg/mL with Candida albicans [2] was determined as 7 mm; in test [5], 6 mm; in the test with Aspergillus flavus [6], 7 mm; with Pseudomonas aeruginosa [8], 6 mm; with Bacillus subtilis [10], 9 mm; in the test with Escherichia coli [12], 8 mm.
On to `COc1ccc(-c2cn3nc(-c4ccc(NC5CCCCC5)c([N+](=O)[O-])c4)sc3n2)cc1`, for which the zone of inhibition at 500 µg/mL with Candida albicans [1] was 7 mm; in test [3], 5 mm; in the test on Aspergillus flavus [4], 6 mm; with Pseudomonas aeruginosa [7] it was 7 mm; in the test with Bacillus subtilis [9], 7 mm; in the test on Escherichia coli [11], 9 mm. Also, the zone of inhibition at 1000 µg/mL in the test with Candida albicans [2] was 9 mm; in test [5], 7 mm; with Aspergillus flavus [6], 8 mm; in the test with Pseudomonas aeruginosa [8] it was 9 mm; in the test with Bacillus subtilis [10] it was 10 mm; in the test with Escherichia coli [12], 11 mm.
`CN1CCN(c2ccc(-c3nnc(NC(=O)C(C)(C)C)s3)cc2[N+](=O)[O-])CC1`: the zone of inhibition at 500 µg/mL in the test with Candida albicans [1] was 2 mm; in test [3] it was 2 mm; with Pseudomonas aeruginosa [7], 2 mm; in the test with Bacillus subtilis [9], 3 mm; with Escherichia coli [11], 3 mm. Further, the zone of inhibition at 1000 µg/mL was 4 mm in the test with Candida albicans [2]; 4 mm in test [5]; 3 mm in the test on Aspergillus flavus [6]; 3 mm in the test with Pseudomonas aeruginosa [8]; 4 mm with Bacillus subtilis [10]; 5 mm with Escherichia coli [12].
For the molecule `COc1ccc(-c2cn3nc(-c4ccc(NCc5ccc(F)cc5F)c([N+](=O)[O-])c4)sc3n2)cc1`, the zone of inhibition at 500 µg/mL came out at 3 mm in the test on Candida albicans [1]; 6 mm in test [3]; 3 mm in the test with Aspergillus flavus [4]; 2 mm with Pseudomonas aeruginosa [7]; 2 mm with Bacillus subtilis [9]; 1 mm with Escherichia coli [11]. In addition, the zone of inhibition at 1000 µg/mL amounted to 5 mm with Candida albicans [2]; 8 mm in test [5]; 6 mm in the test with Aspergillus flavus [6]; 4 mm with Pseudomonas aeruginosa [8]; 4 mm in the test with Bacillus subtilis [10]; 3 mm in the test on Escherichia coli [12].
Turning to `CC(C)(C)C(=O)Nc1nnc(-c2ccc(NCc3ccc(F)cc3F)c([N+](=O)[O-])c2)s1`, the zone of inhibition at 500 µg/mL is 3 mm in the test on Candida albicans [1]; 5 mm in test [3]; 4 mm with Aspergillus flavus [4]; 2 mm in the test on Pseudomonas aeruginosa [7]; 2 mm in the test with Bacillus subtilis [9]; 3 mm in the test on Escherichia coli [11]. Besides, the zone of inhibition at 1000 µg/mL turned out to be 5 mm with Candida albicans [2]; 7 mm in test [5]; 6 mm in the test on Aspergillus flavus [6]; 4 mm with Pseudomonas aeruginosa [8]; 4 mm with Bacillus subtilis [10]; 5 mm in the test with Escherichia coli [12].
Consider `COc1ccc(-c2cn3nc(-c4ccc(NCC5CCCO5)c([N+](=O)[O-])c4)sc3n2)cc1` (stereo not given), for which the zone of inhibition at 500 µg/mL with Candida albicans [1] turned out to be 5 mm; in [3], 6 mm; in the test on Aspergillus flavus [4], 6 mm; in the test with Pseudomonas aeruginosa [7] it was 9 mm; in the test with Bacillus subtilis [9], 8 mm; in the test with Escherichia coli [11], 10 mm. The zone of inhibition at 1000 µg/mL with Candida albicans [2] stood at 7 mm; in test [5], 8 mm; with Aspergillus flavus [6], 9 mm; in the test on Pseudomonas aeruginosa [8], 13 mm; in the test with Bacillus subtilis [10], 10 mm; with Escherichia coli [12], 13 mm.
As to `CN[C@@H]1[C@H](O[C@H]2[C@H](O[C@H]3[C@H](O)[C@@H](O)[C@H](N=C(N)N)[C@@H](O)[C@@H]3N=C(N)N)O[C@@H](C)[C@]2(O)C=O)O[C@@H](CO)[C@H](O)[C@H]1O` [STREPTOMYCIN], the zone of inhibition at 500 µg/mL was found to be 15 mm in the test with Pseudomonas aeruginosa [7], 19 mm in the test with Bacillus subtilis [9] and 17 mm in the test on Escherichia coli [11]. In addition, the zone of inhibition at 1000 µg/mL came out at 19 mm in the test with Pseudomonas aeruginosa [8], 22 mm with Bacillus subtilis [10] and 19 mm in the test with Escherichia coli [12].
Regarding `OC(Cn1cncn1)(Cn1cncn1)c1ccc(F)cc1F` [FLUCONAZOLE], the zone of inhibition at 500 µg/mL in the test on Candida albicans [1] came out at 20 mm; in test [3] it was 15 mm; in the test with Aspergillus flavus [4] it was 10 mm. The results for the zone of inhibition at 1000 µg/mL (in the test with Candida albicans [2]; in test [5]; in the test on Aspergillus flavus [6]) were 22 mm, 17 mm and 13 mm, respectively.
